Assay results as given in ChEMBL document CHEMBL4610058, “Mariannamides A and B, new cyclic octapeptides isolated from Mariannaea elegans NBRC102301” (2020).
The source made the active and inactive calls. The calls are words filed in the database; no cut-off is given here. Where a SMILES comes first, the peptide text is derived from it.

Legend:
C2C12 [1] = experiment: Upregulation of SIRT1 mRNA expression in mouse C2C12 cells at 50 uM measured after 24 hrs by qRT-PCR analysis; assay type: functional, cell-based
Procedure, shortened: (§1)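 C2C12 seeded at 2×10^5 cells/well, grown to 90% confluence, then differentiated 2 days in DMEM with 2% horse serum. Treated 24 h with compound (10–50 µM), DMSO, or resveratrol 50 µM (positive control). SIRT1 mRNA measured by qRT-PCR (40 cycles, 95/60 °C), GAPDH reference, ΔΔCt vs DMSO. Triplicate; mean ± S.E.M.; one-way ANOVA with Tukey.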

C2C12 [2] = experiment: Upregulation of SIRT1 mRNA expression in mouse C2C12 cells at 50 uM measured after 24 hrs by qRT-PCR analysis relative to control; assay type: functional; procedure, shortened: as §1
Escherichia coli = experiment: Antimicrobial activity against Escherichia coli U541 assessed as diameter of inhibition zone measured after 24 hrs by disc diffusion assay; assay type: functional
Procedure, shortened: (§2)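 Bacteria grown in Mueller Hinton broth at 37 °C for 24 h and adjusted to 0.5 McFarland. 6 mm paper discs loaded with 2 µg compound (20 µL) placed on Mueller Hinton agar spread with the suspension, then incubated 37 °C for 24 h. Inhibition-zone diameter measured including the disc. Blank 5% DMSO discs as negative control. Triplicate.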

Cryptococcus neoformans = experiment: Antimicrobial activity against Cryptococcus neoformans IFM 40215 assessed as diameter of inhibition zone measured after 24 hrs by disc diffusion assay; assay type: functional
Procedure, shortened: (§3)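 Yeasts pre-cultured on YPD agar at 37 °C for 24 h, suspended in Mueller Hinton broth and adjusted to 0.5 McFarland. 6 mm discs carrying 2 µg compound (20 µL) laid on Mueller Hinton agar spread with the fungal suspension, then incubated 37 °C for 24 h. Zone diameter read including the disc. 5% DMSO discs as negative control. Triplicate.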

[3] = test system: Meyerozyma guilliermondii; experiment: Antimicrobial activity against Candida guilliermondii TIMM 0260 measured after 24 hrs by disc diffusion method; assay type: functional, organism-based; procedure, shortened: as §3
Staphylococcus aureus = experiment: Antimicrobial activity against methicillin-resistant Staphylococcus aureus N315 measured after 24 hrs by disc diffusion method; assay type: functional, organism-based
Procedure, shortened: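 Disc diffusion on Müller Hinton agar. MRSA N315 grown in Müller Hinton broth at 37 °C for 24 h, then adjusted to McFarland 0.5. Sterile 6 mm paper discs loaded with 20 µL (2 µg) of compound. Incubation at 37 °C for 24 h. Read-out is inhibition zone diameter including the disc. Negative control was discs with 5% DMSO. Triplicate; mean ± S.E.M.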

Candida albicans = experiment: Antimicrobial activity against Candida albicans IFM 40213 measured after 24 hrs by disc diffusion method; assay type: functional, organism-based; procedure, shortened: as §3
[Candida] auris = Antimicrobial activity against Candida auris JCM 15448 measured after 24 hrs by disc diffusion method; assay type: functional, organism-based; details: Candidozyma auris; procedure, shortened: as §3
Bacillus subtilis = experiment: Antimicrobial activity against Bacillus subtilis HA101 measured after 24 hrs by disc diffusion method; assay type: functional, organism-based; procedure, shortened: as §2
Nakaseomyces glabratus = experiment: Antimicrobial activity against Candida glabrata IFM 40217 measured after 24 hrs by disc diffusion method; assay type: functional, organism-based; procedure, shortened: as §3
Enterococcus faecalis = experiment: Antimicrobial activity against Enterococcus faecalis JCM7783 measured after 24 hrs by disc diffusion method; assay type: functional, organism-based; procedure, shortened: as §2
Candida parapsilosis = experiment: Antimicrobial activity against Candida parapsilosis IFM 40218 measured after 24 hrs by disc diffusion method; assay type: functional, organism-based; procedure, shortened: as §3

Compound: Oc1ccc(/C=C/c2cc(O)cc(O)c2)cc1
- Activity (C2C12 [1]): Active

Compound: CC[C@H](C)[C@@H]1NC(=O)[C@H](C(C)C)NC(=O)[C@@H]2CCCN2C(=O)[C@H]([C@@H](C)CC)NC(=O)[C@H](CC(C)C)NC(=O)[C@@H]2CCCN2C(=O)[C@@H]2CCCN2C(=O)[C@H](CC(C)C)NC1=O (cyclo(ILPPLIPV))
- fold change (FC) (C2C12 [2]): 1.5
- diameter of the inhibition zone (DIZ) (Escherichia coli): 9.4 mm
- diameter of the inhibition zone (DIZ) (Cryptococcus neoformans): 7.7 mm

Compound: CC[C@H](C)[C@@H]1NC(=O)[C@H](CC(C)C)NC(=O)[C@@H]2CCCN2C(=O)[C@@H]2CCCN2C(=O)[C@H](CC(C)C)NC(=O)[C@H](C(C)C)NC(=O)[C@H](C(C)C)NC(=O)[C@@H]2CCCN2C1=O (cyclo(IPVVLPPL))
- Activity [3]: inactive
- Activity (Staphylococcus aureus): inactive
- Activity (Candida albicans): inactive
- Activity ([Candida] auris): inactive
- Activity (Escherichia coli): inactive
- Activity (Bacillus subtilis): inactive
- Activity (Nakaseomyces glabratus): inactive
- Activity (Enterococcus faecalis): inactive
- Activity (Cryptococcus neoformans): inactive
- Activity (Candida parapsilosis): inactive
